Data set [1] deals with Pseudomonas aeruginosa. In words: Antibacterial activity against Pseudomonas aeruginosa NRZ 08418 assessed as bacterial growth inhibition by broth microdilution assay. The data set is classed as functional. The gist of the method:
(§1)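 Broth microdilution. Bacteria from glycerol stocks were grown overnight on blood agar at 37 °C, then colonies were suspended in TSB and grown to OD600 0.5. Compounds were dissolved in DMSO at 6.4 mg mL−1 (stock) and serially diluted in CAMHB (Mg2+ 12.5, Ca2+ 20 μg mL−1) in polypropylene plates. Inoculum was 10^6 CFU mL−1 final, incubated at 37 °C. MIC = lowest concentration without visible growth; values consistent across at least triplicate experiments.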
Background: In broth dilution the organism is exposed to a series of concentrations in liquid medium.

Data set [2] can be described thus: Cytotoxicity against human ciPTEC cells assessed as reduction in cell viability at 250 uM incubated for 24 hrs by PrestoBlue reagent based fluorescence assay. The data set is classed as toxicity. Put shortly: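 Differentiated ciPTEC-14.4 (conditionally immortalized) cells were washed with HBSS and then exposed to 250 μM compound in serum-free supplemented DMEM/F-12 for 24 h at 37 °C. After an HBSS wash, cells were incubated with 10% PrestoBlue in HBSS at 37 °C in the dark. Fluorescence was read at ex 530/em 590 nm, background-corrected, and expressed relative to medium-only cells; triplicates.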

Data set [3] deals with Escherichia coli. In words: Antibacterial activity against multidrug-resistant Escherichia coli NCTC 13846 assessed as bacterial growth inhibition by broth microdilution assay. It is filed as functional. Put shortly: (§2)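 Broth microdilution MIC. Strains grown overnight on blood agar at 37 °C, colonies suspended in TSB and grown to OD600 0.5. Compounds dissolved in DMSO (6.4 mg mL−1 stock), diluted serially in CAMHB (12.5 μg mL−1 Mg2+, 20 μg mL−1 Ca2+) on polypropylene plates. Final inoculum 10^6 CFU mL−1, 37 °C under gas-permeable membrane. MIC is the lowest concentration with no visible growth, consistent across at least triplicate experiments.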

Data set [4] relates to Klebsiella pneumoniae. In words: Antibacterial activity against Klebsiella pneumoniae NCTC 13443 assessed as bacterial growth inhibition by broth microdilution assay. The data set is classed as functional. Put shortly:
as §1

The subject of data set [5] is Acinetobacter baumannii. In words: Antibacterial activity against Acinetobacter baumannii ATCC 17978 assessed as bacterial growth inhibition by broth microdilution assay. It is filed as functional. Put shortly:
as §2

The nature of data set [6]: Cytotoxicity against human ciPTEC cells assessed as reduction in cell viability incubated for 24 hrs by PrestoBlue reagent based fluorescence assay. It is filed as toxicity. The settings on record: read-out: TC50. The gist of the method:
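ciPTEC-14.4 cells, differentiated, were treated for 24 h at 37 °C with compound at 100, 250, 500 or 1000 μM in serum-free DMEM/F-12 with insulin, transferrin, selenium, hydrocortisone, EGF and triiodothyronine. Viability was measured with 10% PrestoBlue in HBSS (fluorescence ex 530/em 590 nm), corrected for reagent background and normalized to untreated, medium-only control.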

Data set [7] has as its system Klebsiella pneumoniae. In words: Antibacterial activity against Klebsiella pneumoniae JS-123 assessed as bacterial growth inhibition by broth microdilution assay. The data set is classed as functional. Put shortly:
as §1

The test system of data set [8] is Pseudomonas aeruginosa. In words: Antibacterial activity against Pseudomonas aeruginosa ATCC 27853 assessed as bacterial growth inhibition by broth microdilution assay. The data set is classed as functional. The gist of the method: as §1
The test system of data set [9] is Acinetobacter baumannii. Description: Antibacterial activity against Acinetobacter baumannii ATCC 19606 assessed as bacterial growth inhibition by broth microdilution assay. It is filed as functional. Put shortly: as §2
Data set [10] deals with Klebsiella pneumoniae. Description: Antibacterial activity against Klebsiella pneumoniae ATCC 13883 assessed as bacterial growth inhibition by broth microdilution assay. It is filed as functional. The gist of the method: as §1
Data set [11] has as its system Pseudomonas aeruginosa. In words: Antibacterial activity against Pseudomonas aeruginosa NRZ 03961 assessed as bacterial growth inhibition by broth microdilution assay. It is filed as functional. The gist of the method:
as §1

Data set [12] concerns Escherichia coli. Description: Antibacterial activity against Escherichia coli ATCC 25922 assessed as bacterial growth inhibition by broth microdilution assay. The data set is classed as functional. The gist of the method: as §1
Data set [13] concerns Acinetobacter baumannii. Description: Antibacterial activity against Acinetobacter baumannii 2018-006 assessed as bacterial growth inhibition by broth microdilution assay. It is filed as functional. The gist of the method:
as §2

For data set [14], the system named is Acinetobacter baumannii. In words: Antibacterial activity against multidrug-resistant Acinetobacter baumannii assessed as bacterial growth inhibition by broth microdilution assay. The data set is classed as functional. Put shortly: as §2
The subject of data set [15] is Escherichia coli. Description: Antibacterial activity against Escherichia coli 1313 assessed as bacterial growth inhibition by broth microdilution assay. The data set is classed as functional. The gist of the method: as §1
The test system of data set [16] is Escherichia coli. Description: Synergistic antibacterial activity against polymyxin-resistant Escherichia coli assessed as fractional inhibitory concentration index incubated for 18 hrs in presence of erythromycin by checkerboard assay. It is filed as functional. Put shortly: (§3)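 8 × 8 checkerboard (64 combinations, each in triplicate) against E. coli EQAS mcr-2, grown to OD600 0.5 in TSB after overnight blood agar culture. Antibiotic and synergist serially diluted in CAMHB (12.5 μg mL−1 Mg2+, 20 μg mL−1 Ca2+), inoculum 10^6 CFU mL−1, 37 °C for 18 h. OD600 normalized to growth and no-growth controls. FICi calculated from minimal synergistic concentrations and single-agent MICs; ≤0.5 taken as synergy.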

For data set [17], the system named is Escherichia coli. In words: Synergistic antibacterial activity against polymyxin-resistant Escherichia coli assessed as fractional inhibitory concentration index incubated for 18 hrs in presence of rifampicin by checkerboard assay. It is filed as functional. Put shortly: as §3
For data set [18], the system named is Escherichia coli. Description: Synergistic antibacterial activity against polymyxin-resistant Escherichia coli assessed as fractional inhibitory concentration index incubated for 18 hrs in presence of novobiocin by checkerboard assay. The data set is classed as functional. The gist of the method: as §3

Values after ≈ are worked out from the molar mass of the structure shown. Positions of bridges follow the written chain, without caps; N, C: chain ends. Non-standard residues stand in square brackets, D forms with d. Residues, ends and D or L forms follow the SMILES beside them. *: point of attachment. X1 = CC[C@H](C)CCCCC(=O)*; Dab = NCC[C@H](N)C(=O)O

Turning to `CC[C@H](C)CCCCC(=O)N[C@@H](CCN)C(=O)N[C@H](C(=O)N[C@@H](CCN)C(=O)N[C@H]1CCNC(=O)[C@H]([C@@H](C)O)NC(=O)[C@H](CCN)NC(=O)[C@H](CCN)NC(=O)[C@H](CC(C)C)NC(=O)[C@@H](Cc2ccccc2)NC(=O)[C@H](CCN)NC1=O)[C@@H](C)O` (X1-[Dab]T[Dab][Dab][Dab][dF]L[Dab][Dab]T; lactam 4-C), the minimal inhibitory concentration (MIC) (usually the lowest concentration that inhibits growth of the organism) in the data set with Pseudomonas aeruginosa [1] amounted to 1 µg/mL (≈ 0.831 µM); in the data set with Escherichia coli [3], 4 µg/mL (≈ 3.32 µM); in the data set with Klebsiella pneumoniae [4] it was 0.5 µg/mL (≈ 0.415 µM); in the data set on Acinetobacter baumannii [5] it was 0.25 µg/mL (≈ 0.208 µM); in the data set on Klebsiella pneumoniae [7], 0.25 µg/mL (≈ 0.208 µM); with Pseudomonas aeruginosa [8], 1 µg/mL (≈ 0.831 µM). Also, the MIC in the data set with Acinetobacter baumannii [9] was 0.25 µg/mL (≈ 0.208 µM); in the data set with Klebsiella pneumoniae [10] it was 0.25 µg/mL (≈ 0.208 µM); in the data set with Pseudomonas aeruginosa [11], 1 µg/mL (≈ 0.831 µM); in the data set with Escherichia coli [12], 1 µg/mL (≈ 0.831 µM); in the data set with Acinetobacter baumannii [13], 0.125 µg/mL (≈ 0.104 µM); with Acinetobacter baumannii [14], 0.5 µg/mL (≈ 0.415 µM). For the same compound, the MIC in the data set with Escherichia coli [15] was 0.125 µg/mL (≈ 0.104 µM). In addition, the Activity in data set [2] worked out at 85%. In data set [6], the CC50 at 24 h was 1480 µM.
As to `CC(C)CCSSC[C@@H](N)C(=O)N[C@H](C(=O)N[C@@H](CN)C(=O)N[C@H]1CCNC(=O)[C@H]([C@@H](C)O)NC(=O)[C@H](CCN)NC(=O)[C@H](CCN)NC(=O)[C@H](CC(C)C)NC(=O)[C@@H](Cc2ccccc2)NC(=O)[C@H](CCN)NC1=O)[C@@H](C)O`, the “fractional inhibitory concentration index (FICI)” value with Escherichia coli [16] worked out at 0.27; in the data set on Escherichia coli [17], 0.14; with Escherichia coli [18], 0.19. Besides, the MIC in the data set on Pseudomonas aeruginosa [1] was 1 µg/mL (≈ 0.866 µM); in the data set on Escherichia coli [3] it was 4 µg/mL (≈ 3.46 µM); with Klebsiella pneumoniae [4], 0.25 µg/mL (≈ 0.217 µM); with Acinetobacter baumannii [5], 0.25 µg/mL (≈ 0.217 µM); in the data set on Klebsiella pneumoniae [7], 0.25 µg/mL (≈ 0.217 µM); with Pseudomonas aeruginosa [8], 1 µg/mL (≈ 0.866 µM). The minimum inhibitory concentration (MIC) in the data set on Acinetobacter baumannii [9] is 0.25 µg/mL (≈ 0.217 µM); with Klebsiella pneumoniae [10], 0.25 µg/mL (≈ 0.217 µM); in the data set on Pseudomonas aeruginosa [11], 1 µg/mL (≈ 0.866 µM); with Escherichia coli [12] it was 1 µg/mL (≈ 0.866 µM); in the data set on Acinetobacter baumannii [13], 0.25 µg/mL (≈ 0.217 µM); in the data set with Acinetobacter baumannii [14] it was 0.25 µg/mL (≈ 0.217 µM). Moreover, the minimum inhibitory concentration (MIC) in the data set with Escherichia coli [15] was no more than 0.125 µg/mL. Further, in data set [6], the CC50 at 24 h turned out to be 130 µM.

These data come from ChEMBL document CHEMBL5356951, “Semisynthetic polymyxins with potent antibacterial activity and reduced kidney cell toxicity” (RSC Med Chem, 2023).
